Source: ChEMBL document CHEMBL4622869, “Discovery and structure-activity relationships study of positive allosteric modulators of the M3 muscarinic acetylcholine receptor” (Bioorg Med Chem, 2020)

Tests used:
[1] = biological target: Muscarinic acetylcholine receptor M3 (Homo sapiens) (UniProt P20309); experiment: (§1) Positive allosteric modulation of recombinant human muscarinic acetylcholine receptor M3 expressed in CHOK1 cells assessed as increase in carbachol-induced intracellular calcium flux at 10 uM preincubated for 5 mins followed by carbachol addition by Fluo4-AM dye based FLIPR assay relative to carbachol; type: functional, cell-based; settings: CHO-K1
How it was run: (§2)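 CHO-K1 cells stably expressing human or rat M1–M5; M2 and M4 lines also co-express human Gα16. Cells loaded with 3.1 μM Fluo-4 AM in HBSS/20 mM HEPES pH 7.5/BSA/2.5 mM probenecid for ~2 h at room temperature. Test substance at 10 μM final, then carbachol (0.0024 nM–100 μM) ~5 min later; Ca2+ read by FLIPR Tetra. Fold shift = carbachol EC50 without / with test substance, from logistic fits.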

[2] = biological target: T1, Muscarinic acetylcholine receptor M1 (Rattus norvegicus) (UniProt P08482); experiment: Positive allosteric modulation of recombinant rat muscarinic acetylcholine receptor M1 expressed in CHOK1 cells assessed as increase in carbachol-induced intracellular calcium flux at 10 uM preincubated for 5 mins followed by carbachol addition by Fluo4-AM dye based FLIPR assay relative to carbachol; type: functional, cell-based; settings: CHO-K1; how it was run: as §2
T1 sequence (whole entry): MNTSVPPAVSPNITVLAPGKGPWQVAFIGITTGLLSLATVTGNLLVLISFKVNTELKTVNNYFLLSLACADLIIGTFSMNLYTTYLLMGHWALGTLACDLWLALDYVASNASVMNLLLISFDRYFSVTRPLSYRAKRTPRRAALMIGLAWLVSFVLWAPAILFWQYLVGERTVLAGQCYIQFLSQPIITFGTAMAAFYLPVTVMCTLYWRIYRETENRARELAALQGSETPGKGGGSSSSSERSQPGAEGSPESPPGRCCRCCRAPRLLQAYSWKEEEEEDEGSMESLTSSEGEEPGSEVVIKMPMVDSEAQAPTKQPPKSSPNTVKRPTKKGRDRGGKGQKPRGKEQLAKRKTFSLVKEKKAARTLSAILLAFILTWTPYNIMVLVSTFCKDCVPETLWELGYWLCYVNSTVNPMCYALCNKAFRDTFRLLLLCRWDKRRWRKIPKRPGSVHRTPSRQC

[3] = biological target: T2, Muscarinic acetylcholine receptor M5 (Homo sapiens) (UniProt P08912); experiment: as §1, with “M5” for “M3”; type: functional, cell-based; settings: CHO-K1; how it was run: as §2
T2 sequence (whole entry): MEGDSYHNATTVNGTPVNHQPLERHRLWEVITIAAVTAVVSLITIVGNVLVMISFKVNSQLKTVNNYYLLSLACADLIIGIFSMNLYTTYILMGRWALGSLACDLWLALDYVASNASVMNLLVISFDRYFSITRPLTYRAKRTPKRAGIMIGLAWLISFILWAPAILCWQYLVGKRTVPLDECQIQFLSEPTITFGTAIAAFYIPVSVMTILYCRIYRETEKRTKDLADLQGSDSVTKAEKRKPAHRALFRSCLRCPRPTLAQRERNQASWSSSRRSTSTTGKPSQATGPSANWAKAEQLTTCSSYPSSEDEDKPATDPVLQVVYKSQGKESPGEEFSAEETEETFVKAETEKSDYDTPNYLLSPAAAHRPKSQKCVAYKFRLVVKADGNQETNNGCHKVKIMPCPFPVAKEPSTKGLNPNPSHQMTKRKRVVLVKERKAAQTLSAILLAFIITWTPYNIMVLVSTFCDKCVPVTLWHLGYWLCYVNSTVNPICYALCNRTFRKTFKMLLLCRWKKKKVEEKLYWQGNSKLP

[4] = biological target: T3, Muscarinic acetylcholine receptor M5 (Rattus norvegicus) (UniProt P08911); experiment: Positive allosteric modulation of recombinant rat muscarinic acetylcholine receptor M5 expressed in CHOK1 cells assessed as increase in carbachol-induced intracellular calcium flux at 10 uM preincubated for 5 mins followed by carbachol addition by Fluo4-AM dye based FLIPR assay relative to carbachol; type: functional, cell-based; settings: CHO-K1; how it was run: as §2
T3 sequence (whole entry): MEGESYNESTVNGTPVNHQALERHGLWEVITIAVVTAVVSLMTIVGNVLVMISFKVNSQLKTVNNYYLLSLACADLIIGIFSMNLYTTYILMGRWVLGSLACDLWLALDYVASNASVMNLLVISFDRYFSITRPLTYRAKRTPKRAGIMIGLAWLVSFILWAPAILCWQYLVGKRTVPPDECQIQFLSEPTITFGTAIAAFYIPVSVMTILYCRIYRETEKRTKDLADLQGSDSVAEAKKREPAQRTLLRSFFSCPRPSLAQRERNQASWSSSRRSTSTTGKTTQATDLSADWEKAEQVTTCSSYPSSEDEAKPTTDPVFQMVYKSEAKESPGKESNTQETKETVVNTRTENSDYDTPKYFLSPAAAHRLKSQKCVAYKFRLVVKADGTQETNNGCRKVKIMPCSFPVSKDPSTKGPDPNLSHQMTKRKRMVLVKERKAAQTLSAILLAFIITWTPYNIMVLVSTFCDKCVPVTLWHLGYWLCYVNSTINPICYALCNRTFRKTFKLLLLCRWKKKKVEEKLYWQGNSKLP

[5] = biological target: Muscarinic acetylcholine receptor M3 (Rattus norvegicus) (UniProt P08483); experiment: Positive allosteric modulation of muscarinic acetylcholine receptor M3 in Sprague-Dawley rat urinary bladder assessed as increase in 8 Hz electrical field stimulation-induced bladder contraction
How it was run: (§3)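 Female Sprague-Dawley rats, 9–10 weeks old. Longitudinal bladder strips (~10×2 mm) in Krebs at 37°C, gassed with 95% O2/5% CO2. EFS at 8 Hz, 10 s trains, 0.3 ms pulses, voltage set to give about half-maximal response. Drug added cumulatively at 1, 3 and 10 μM, 10 stimulations per concentration. Contraction = peak minus basal tone, averaged over the last 3 contractions and compared with pre-drug value (n=7).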

[6] = Cmax in Crl:CD(SD) rat at 1 mg/kg, po measured up to 24 hrs by LC-MS/MS analysis; type: ADME, organism-based; set-up: dose 1 mg/kg, route oral; settings: in vivo
How it was run: (§4)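 Male Crl:CD(SD) rats, 8 weeks old, food deprived (n=4); iv 0.3 mg/kg or po 1 mg/kg in DMF/propylene glycol/water for injection (1/1/8) containing 1 M NaOH (2 equivalents). Plasma sampled to 24 h, assayed by validated LC-MS/MS. Parameters from each animal by noncompartmental analysis, reported as means.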

[7] = AUCinfinity in Crl:CD(SD) rat at 1 mg/kg, po measured up to 24 hrs by LC-MS/MS analysis; type: ADME, organism-based; set-up: dose 1 mg/kg, time infinity, route oral; settings: in vivo; how it was run: as §4
[8] = biological target: Muscarinic acetylcholine receptor M3 (Rattus norvegicus) (UniProt P08483); experiment: Positive allosteric modulation of muscarinic acetylcholine receptor M3 in Sprague-Dawley rat urinary bladder assessed as increase in 8 Hz electrical field stimulation-induced bladder contraction by measuring tension of isolated bladder contraction at 10 uM (reference value: 2.21 +/- 0.26 g); how it was run: as §3
[9] = biological target: Muscarinic acetylcholine receptor M3 (Homo sapiens) (UniProt P20309); experiment: Positive allosteric modulation of recombinant human muscarinic acetylcholine receptor M3 expressed in CHOK1 cells assessed as increase in carbachol-induced intracellular calcium flux preincubated for 5 mins followed by carbachol addition by Fluo4-AM dye based FLIPR assay; type: functional, cell-based; settings: CHO-K1
How it was run: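 Human M3 in CHO-K1 cells, Fluo-4 AM loaded (3.1 μM, ~2 h, room temperature). Test substance at 0.01–30 μM added ~5 min before a carbachol concentration series (0.0024 nM–100 μM); Ca2+ flux read on FLIPR Tetra to give carbachol concentration-response curves, with DMSO as vehicle.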

Chain of Muscarinic acetylcholine receptor M3 (Homo sapiens) (P20309 whole entry, looked up): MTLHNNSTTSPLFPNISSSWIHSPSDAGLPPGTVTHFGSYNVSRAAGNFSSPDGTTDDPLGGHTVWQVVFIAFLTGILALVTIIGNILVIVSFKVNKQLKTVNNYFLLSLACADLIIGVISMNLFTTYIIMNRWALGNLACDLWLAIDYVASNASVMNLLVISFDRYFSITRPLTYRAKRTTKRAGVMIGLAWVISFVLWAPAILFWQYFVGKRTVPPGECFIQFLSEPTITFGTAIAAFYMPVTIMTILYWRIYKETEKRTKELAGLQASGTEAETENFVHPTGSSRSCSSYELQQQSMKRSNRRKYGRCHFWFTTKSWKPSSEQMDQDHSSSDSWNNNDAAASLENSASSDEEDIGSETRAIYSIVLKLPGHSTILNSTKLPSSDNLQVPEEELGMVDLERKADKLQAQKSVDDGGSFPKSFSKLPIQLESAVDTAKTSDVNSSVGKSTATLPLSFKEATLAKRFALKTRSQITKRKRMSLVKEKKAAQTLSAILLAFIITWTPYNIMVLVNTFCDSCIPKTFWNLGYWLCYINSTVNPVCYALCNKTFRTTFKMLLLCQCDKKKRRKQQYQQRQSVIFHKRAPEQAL
Chain of Muscarinic acetylcholine receptor M3 (Rattus norvegicus) (P08483 whole entry, looked up): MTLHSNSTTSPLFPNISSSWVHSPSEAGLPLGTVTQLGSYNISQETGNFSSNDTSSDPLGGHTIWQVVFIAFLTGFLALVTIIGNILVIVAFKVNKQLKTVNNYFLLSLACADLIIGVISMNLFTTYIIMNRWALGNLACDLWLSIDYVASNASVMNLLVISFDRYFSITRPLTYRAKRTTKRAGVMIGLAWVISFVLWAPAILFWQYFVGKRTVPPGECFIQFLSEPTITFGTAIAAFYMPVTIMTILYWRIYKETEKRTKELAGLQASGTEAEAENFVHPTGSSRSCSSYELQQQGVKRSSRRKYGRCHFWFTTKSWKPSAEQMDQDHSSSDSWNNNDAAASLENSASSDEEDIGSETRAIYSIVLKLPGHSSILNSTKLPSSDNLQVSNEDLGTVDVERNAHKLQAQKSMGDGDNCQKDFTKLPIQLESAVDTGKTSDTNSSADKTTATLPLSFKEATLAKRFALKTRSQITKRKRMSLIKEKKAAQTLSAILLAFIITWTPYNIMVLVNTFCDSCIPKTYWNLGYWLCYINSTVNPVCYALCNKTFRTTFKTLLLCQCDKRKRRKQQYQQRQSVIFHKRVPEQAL

SMILES: CC[C@@H]1CCCN1Cc1sc(NC(=O)c2cnc(N3CCC(C(=O)O)CC3)cn2)nc1-c1ccc(OC)c(C(F)(F)F)c1.Cl.Cl
- fold change (FC) [1]: 269
- fold change (FC) [2]: 2.1
- fold change (FC) [3]: 94
- fold change (FC) [4]: 110
- Activity [5]: Dose-dependent effect
- Cmax [6]: 85.3 ng/mL
- AUC(0-inf) [7]: 209 ng·h/mL
- Activity [8]: 3.49 g
- Activity [9]: Dose-dependent effect
